Test results: ChEMBL document CHEMBL1795232, “Benzoxazinones as potent positive allosteric AMPA receptor modulators: part I” (Bioorg Med Chem Lett, 2011)

species on record: Rattus norvegicus; assay: Positive allosteric modulation at AMPA receptor in Sprague-Dawley rat adult hippocampal slice assessed as increase in field excitatory postsynaptic potential amplitude at 30 uM; assay type: tissue-based; conditions: Hippocampus
Procedure, shortened: (§1)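 Transverse hippocampal slices from adult male Sprague-Dawley rats (4-6 weeks) held on nylon net in a rapid-flow linear interface chamber. Schaffer-commissural fibers stimulated with paired pulses (200 ms interval) at 0.05 Hz. After a 20-30 min stable baseline, compound infused 30 min, then washed out with control ACSF. DMSO stocks diluted into ACSF. Read-out was percentage increase in fEPSP amplitude.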

**Q.** For `O=C1NCOc2cc3c(cc21)OC1CCCN1C3=O` (stereo unspecified), which Activity is on record?
**A.** 5%

species on record: Rattus norvegicus; assay: Positive allosteric modulation at AMPA receptor in Sprague-Dawley rat adult hippocampal slice assessed as increase in field excitatory postsynaptic potential amplitude at 10 uM; assay type: tissue-based; conditions: Hippocampus; procedure, shortened: as §1

**Q.** For `O=C1c2cc3c(cc2OCN1CCF)C(=O)N1CCCC1O3` (stereo unspecified), which Activity is on record?
**A.** 9%

**Q.** With `CC(C)N1COc2cc3c(cc2C1=O)OC1CCCN1C3=O` (stereo unspecified) as the compound, how does the Activity read?
**A.** 3%

**Q.** For `CCN1COc2cc3c(cc2C1=O)OC1CCCN1C3=O` (stereo unspecified), which Activity is on record?
**A.** 17%

**Q.** For `CN1COc2cc3c(cc2C1=O)OC1CCCN1C3=O` (stereo unspecified), which Activity is on record?
**A.** 19%

**Q.** With `O=C1c2cc3c(cc2OCN1C1CC1)C(=O)N1CCCC1O3` (stereo unspecified) as the compound, how does the Activity read?
**A.** 10%

molecular target: not listed separately; assay: Displacement of [3H]AMPAKINE from AMPA receptor in rat forebrain; conditions: not given

**Q.** Which Ki does the source give for `O=C1c2cc3c(cc2OCN1CCF)C(=O)N1CCCC1O3` (stereo unspecified) here?
**A.** 33 µM

**Q.** For `O=C1NCOc2cc3c(cc21)OC1CCCN1C3=O` (stereo unspecified), which Ki is on record?
**A.** 225 µM

**Q.** With `C=CCN1COc2cc3c(cc2C1=O)OC1CCCN1C3=O` (stereo unspecified) as the compound, how does the Ki read?
**A.** 18 µM

**Q.** For `CC(C)N1COc2cc3c(cc2C1=O)OC1CCCN1C3=O` (stereo unspecified), which Ki is on record?
**A.** 100 µM

**Q.** Which Ki does the source give for `CCCN1COc2cc3c(cc2C1=O)OC1CCCN1C3=O` (stereo unspecified) here?
**A.** 70 µM

**Q.** For `C#CCN1COc2cc3c(cc2C1=O)OC1CCCN1C3=O` (stereo unspecified), which Ki is on record?
**A.** 7 µM

**Q.** Which Ki does the source give for `O=C1c2cc3c(cc2OCN1C1CCCC1)C(=O)N1CCCC1O3` (stereo unspecified) here?
**A.** 163 µM

**Q.** With `O=C1c2cc3c(cc2OCN1CC(F)(F)F)C(=O)N1CCCC1O3` (stereo unspecified) as the compound, how does the Ki read?
**A.** 330 µM

**Q.** With `CCN1COc2cc3c(cc2C1=O)OC1CCCN1C3=O` (stereo unspecified) as the compound, how does the Ki read?
**A.** 20 µM

**Q.** Which Ki does the source give for `CN1COc2cc3c(cc2C1=O)OC1CCCN1C3=O` (stereo unspecified) here?
**A.** 18 µM

**Q.** With `O=C1c2cc3c(cc2OCN1C1CC1)C(=O)N1CCCC1O3` (stereo unspecified) as the compound, how does the Ki read?
**A.** 26 µM

species on record: Rattus norvegicus; assay: Positive allosteric modulation at AMPA receptor in Sprague-Dawley rat embryonic hippocampal neuron assessed as concentration required to double the steady-state current induced by glutamate by patch-clamp assay; assay type: tissue-based; conditions: Hippocampus
Procedure, shortened: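 Hippocampal neurons from E18 Sprague-Dawley rats, cultured 4-7 days, whole-cell voltage-clamped at -80 mV at room temperature. Cells were pretreated 20 s with saline or modulator by superfusion, then given 500 µM glutamate with or without modulator for 1 s. Mean plateau current at 600-900 ms was taken. EC2x is the concentration doubling the steady-state glutamate current.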

**Q.** Which Activity does the source give for `O=C1c2cc3c(cc2OCN1CCF)C(=O)N1CCCC1O3` (stereo unspecified) here?
**A.** 0.5 µM

**Q.** With `O=C1NCOc2cc3c(cc21)OC1CCCN1C3=O` (stereo unspecified) as the compound, how does the Activity read?
**A.** 5 µM

**Q.** Which Activity does the source give for `CC(C)CN1COc2cc3c(cc2C1=O)OC1CCCN1C3=O` (stereo unspecified) here?
**A.** 41 µM

**Q.** With `O=C1c2cc3c(cc2OC2CCCN12)OCOC3` (stereo unspecified) as the compound, how does the Activity read?
**A.** 22 µM

**Q.** For `O=C1c2cc3c(cc2OC2CCCN12)C(=O)N1CCCC1O3` (stereo unspecified), which Activity is on record?
**A.** 0.06 µM

**Q.** Which Activity does the source give for `CC(CNS(=O)(=O)C(C)C)c1ccc(-c2ccsc2)cc1` (stereo unspecified) here?
**A.** 0.07 µM

**Q.** With `C=CCN1COc2cc3c(cc2C1=O)OC1CCCN1C3=O` (stereo unspecified) as the compound, how does the Activity read?
**A.** 0.5 µM

**Q.** Which Activity does the source give for `CC(C)N1COc2cc3c(cc2C1=O)OC1CCCN1C3=O` (stereo unspecified) here?
**A.** 0.9 µM

**Q.** With `CCCN1COc2cc3c(cc2C1=O)OC1CCCN1C3=O` (stereo unspecified) as the compound, how does the Activity read?
**A.** 2.5 µM

**Q.** Which Activity does the source give for `C#CCN1COc2cc3c(cc2C1=O)OC1CCCN1C3=O` (stereo unspecified) here?
**A.** 0.25 µM

**Q.** For `O=C1c2cc3c(cc2OCN1C1CCCC1)C(=O)N1CCCC1O3` (stereo unspecified), which Activity is on record?
**A.** 7 µM

**Q.** With `O=C1c2cc3c(cc2OCN1CC(F)(F)F)C(=O)N1CCCC1O3` (stereo unspecified) as the compound, how does the Activity read?
**A.** 8.8 µM

**Q.** Which Activity does the source give for `O=C1c2cc3c(cc2OC2CCCN12)OCCO3` (stereo unspecified) here?
**A.** 2.3 µM

**Q.** For `O=C1c2cc3c(cc2OC2CCCN12)CCCO3` (stereo unspecified), which Activity is on record?
**A.** 1.1 µM

**Q.** With `COc1ccc(C(=O)N2CCCC2=O)cc1` as the compound, how does the Activity read?
**A.** > 1000 µM

**Q.** Which Activity does the source give for `O=C1c2cc3c(cc2OC2CCCN12)OC1CCCN1C3=O` (stereo unspecified) here?
**A.** 2.6 µM

**Q.** Which Activity does the source give for `CCN1COc2cc3c(cc2C1=O)OC1CCCN1C3=O` (stereo unspecified) here?
**A.** 0.2 µM

**Q.** With `O=C1c2cc3c(cc2OC2CCCN12)COCO3` (stereo unspecified) as the compound, how does the Activity read?
**A.** 1.1 µM

**Q.** With `CN1COc2cc3c(cc2C1=O)OC1CCCN1C3=O` (stereo unspecified) as the compound, how does the Activity read?
**A.** 0.1 µM

**Q.** With `O=C1c2cc3c(cc2OCN1C1CC1)C(=O)N1CCCC1O3` (stereo unspecified) as the compound, how does the Activity read?
**A.** 0.8 µM

**Q.** With `NS(=O)(=O)c1cc2c(cc1Cl)NC(C1CC3C=CC1C3)NS2(=O)=O` (stereo unspecified) as the compound, how does the Activity read?
**A.** 1.6 µM

species on record: Rattus norvegicus; assay: Positive allosteric modulation at AMPA receptor in Sprague-Dawley rat adult hippocampal slice assessed as increase in field excitatory postsynaptic potential amplitude at 3 uM; assay type: tissue-based; conditions: Hippocampus; procedure, shortened: as §1

**Q.** Which Activity does the source give for `C#CCN1COc2cc3c(cc2C1=O)OC1CCCN1C3=O` (stereo unspecified) here?
**A.** 6%

species on record: Rattus norvegicus; assay: Positive allosteric modulation at AMPA receptor in Sprague-Dawley rat adult hippocampal slice assessed as increase in field excitatory postsynaptic potential amplitude at 1 uM; assay type: tissue-based; conditions: Hippocampus; procedure, shortened: as §1

**Q.** For `CCCN1COc2cc3c(cc2C1=O)OC1CCCN1C3=O` (stereo unspecified), which Activity is on record?
**A.** 0%

**Q.** For `O=C1c2cc3c(cc2OCN1CC(F)(F)F)C(=O)N1CCCC1O3` (stereo unspecified), which Activity is on record?
**A.** 0%
